Results published in PubChem BioAssay AID588785 (The Scripps Research Institute Molecular Screening Center, 2011).
Active and inactive are the calls of the source.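 Rule for the calls: active = spectra count ratio compound/DMSO 0.5 or lower for pPAFAH, with at most one off-target serine hydrolase also that low; inactive = ratio above 0.5 for pPAFAH, or two-plus off-targets hit.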

Legend:
Experiment in all cases: off-target hydrolase inhibition by ABPP-MudPIT – biochemical, LC-MS/MS, mouse brain membrane proteome, selectivity assay for pPAFAH inhibitor project, late-stage follow-up (AID 588785)
Rbbp9 = details: ABPP-MudPIT FP-biotin spectral counts, at 1 µM, stronger effect = lower value
In short: (§1)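 Detection: ABPP-MudPIT LC-MS/MS spectral counting. System: mouse brain membrane proteome. Quantity: proteome at 1 mg/mL protein. Replicates: 3–4 biological replicates. Measure: Compound/DMSO spectral-count ratio per protein. Timing: 30 min 37 °C compound, 2 h 25 °C probe. Medium: Tris buffer pH 8.0, 50 mM.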

Bat5 = details: ABPP-MudPIT FP-biotin spectral counts, at 1 µM, stronger effect = lower value
In short: as §1

Lyplal1 = details: ABPP-MudPIT FP-biotin spectral counts, at 1 µM, stronger effect = lower value
In short: as §1

Pme1 = details: ABPP-MudPIT FP-biotin spectral counts, at 1 µM, stronger effect = lower value
In short: as §1

Dpp8 = details: ABPP-MudPIT FP-biotin spectral counts, at 1 µM, stronger effect = lower value
In short: as §1

Abhd11 = details: ABPP-MudPIT FP-biotin spectral counts, at 1 µM, stronger effect = lower value
In short: as §1

Nceh1 = details: ABPP-MudPIT FP-biotin spectral counts, at 1 µM, stronger effect = lower value
In short: as §1

[1] = target: Palmitoyl-protein thioesterase ABHD10, mitochondrial (Mus musculus) (UniProt Q6PE15); details: ABPP-MudPIT FP-biotin spectral counts, at 1 µM, stronger effect = lower value
In short: as §1

[2] = target: Monoacylglycerol lipase ABHD6 (Mus musculus) (UniProt Q8R2Y0); details: ABPP-MudPIT FP-biotin spectral counts, at 1 µM, stronger effect = lower value
In short: as §1

Abhd4 = Abhd4 (UniProt Q8VD66); details: ABPP-MudPIT FP-biotin spectral counts, at 1 µM, stronger effect = lower value
In short: as §1

Acot7 = details: ABPP-MudPIT FP-biotin spectral counts, at 1 µM, stronger effect = lower value
In short: as §1

Fam108a = details: ABPP-MudPIT FP-biotin spectral counts, at 1 µM, stronger effect = lower value
In short: as §1

Parl = details: ABPP-MudPIT FP-biotin spectral counts, at 1 µM, stronger effect = lower value
In short: as §1

Prcp = details: ABPP-MudPIT FP-biotin spectral counts, at 1 µM, stronger effect = lower value
In short: as §1

Acot3 = details: ABPP-MudPIT FP-biotin spectral counts, at 1 µM, stronger effect = lower value
In short: as §1

Pla2g15 = details: ABPP-MudPIT FP-biotin spectral counts, at 1 µM, stronger effect = lower value
In short: as §1

Lactb = details: ABPP-MudPIT FP-biotin spectral counts, at 1 µM, stronger effect = lower value
In short: as §1

Pafah1b2 = details: ABPP-MudPIT FP-biotin spectral counts, at 1 µM, stronger effect = lower value
In short: as §1

Pnpla8 = details: ABPP-MudPIT FP-biotin spectral counts, at 1 µM, stronger effect = lower value
In short: as §1

Fam108c1 = details: ABPP-MudPIT FP-biotin spectral counts, at 1 µM, stronger effect = lower value
In short: as §1

Acot2 = details: ABPP-MudPIT FP-biotin spectral counts, at 1 µM, stronger effect = lower value
In short: as §1

Fam108b1 = details: ABPP-MudPIT FP-biotin spectral counts, at 1 µM, stronger effect = lower value
In short: as §1

Tpp2 = details: ABPP-MudPIT FP-biotin spectral counts, at 1 µM, stronger effect = lower value
In short: as §1

Es1 = details: ABPP-MudPIT FP-biotin spectral counts, at 1 µM, stronger effect = lower value
In short: as §1

Ache = details: ABPP-MudPIT FP-biotin spectral counts, at 1 µM, stronger effect = lower value
In short: as §1

[3] = target: Prolyl endopeptidase (Mus musculus) (UniProt Q9QUR6); details: ABPP-MudPIT FP-biotin spectral counts, Prep, at 1 µM, stronger effect = lower value
In short: as §1

[4] = target: Acyl-protein thioesterase 1 (Mus musculus) (UniProt P97823); details: ABPP-MudPIT FP-biotin spectral counts, Lypla1, at 1 µM, stronger effect = lower value
In short: as §1

Magl = details: ABPP-MudPIT FP-biotin spectral counts, at 1 µM, stronger effect = lower value
In short: as §1

[5] = target: Platelet-activating factor acetylhydrolase (Mus musculus) (UniProt Q60963); details: ABPP-MudPIT FP-biotin spectral counts, Pla2g7 (pPAFAH), at 1 µM, stronger effect = lower value
In short: as §1

Prepl = details: ABPP-MudPIT FP-biotin spectral counts, at 1 µM, stronger effect = lower value
In short: as §1

Acot6 = details: ABPP-MudPIT FP-biotin spectral counts, at 1 µM, stronger effect = lower value
In short: as §1

Apeh = details: ABPP-MudPIT FP-biotin spectral counts, at 1 µM, stronger effect = lower value
In short: as §1

Lypla2 = details: ABPP-MudPIT FP-biotin spectral counts, at 1 µM, stronger effect = lower value
In short: as §1

Acot1 = details: ABPP-MudPIT FP-biotin spectral counts, at 1 µM, stronger effect = lower value
In short: as §1

Pnpla6 = details: ABPP-MudPIT FP-biotin spectral counts, at 1 µM, stronger effect = lower value
In short: as §1

Abhd3 = details: ABPP-MudPIT FP-biotin spectral counts, at 1 µM, stronger effect = lower value
In short: as §1

Dpp9 = details: ABPP-MudPIT FP-biotin spectral counts, at 1 µM, stronger effect = lower value
In short: as §1

Abhd12 = details: ABPP-MudPIT FP-biotin spectral counts, at 1 µM, stronger effect = lower value
In short: as §1

Faah = details: ABPP-MudPIT FP-biotin spectral counts, at 1 µM, stronger effect = lower value
In short: as §1

Fasn = details: ABPP-MudPIT FP-biotin spectral counts, at 1 µM, stronger effect = lower value
In short: as §1

Esd = details: ABPP-MudPIT FP-biotin spectral counts, at 1 µM, stronger effect = lower value
In short: as §1

Pafah1b3 = details: ABPP-MudPIT FP-biotin spectral counts, at 1 µM, stronger effect = lower value
In short: as §1

Lipe = details: ABPP-MudPIT FP-biotin spectral counts, at 1 µM, stronger effect = lower value
In short: as §1

Measured: spectra count ratio compound/DMSO

Sequence of Platelet-activating factor acetylhydrolase (Mus musculus) (Q60963 whole entry, looked up): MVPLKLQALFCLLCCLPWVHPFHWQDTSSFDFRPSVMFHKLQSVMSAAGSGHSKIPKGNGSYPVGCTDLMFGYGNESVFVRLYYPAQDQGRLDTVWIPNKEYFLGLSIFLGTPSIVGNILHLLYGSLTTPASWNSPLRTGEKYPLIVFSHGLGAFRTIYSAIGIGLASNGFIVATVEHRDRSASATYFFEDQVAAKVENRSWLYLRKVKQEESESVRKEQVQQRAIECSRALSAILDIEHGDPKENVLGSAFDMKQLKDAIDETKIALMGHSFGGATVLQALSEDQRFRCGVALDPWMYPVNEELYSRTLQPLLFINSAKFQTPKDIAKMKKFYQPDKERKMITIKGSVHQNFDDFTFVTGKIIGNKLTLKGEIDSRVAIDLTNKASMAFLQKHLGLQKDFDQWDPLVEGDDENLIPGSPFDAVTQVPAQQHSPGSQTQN
Sequence of Abhd4 (Q8VD66 whole entry, looked up): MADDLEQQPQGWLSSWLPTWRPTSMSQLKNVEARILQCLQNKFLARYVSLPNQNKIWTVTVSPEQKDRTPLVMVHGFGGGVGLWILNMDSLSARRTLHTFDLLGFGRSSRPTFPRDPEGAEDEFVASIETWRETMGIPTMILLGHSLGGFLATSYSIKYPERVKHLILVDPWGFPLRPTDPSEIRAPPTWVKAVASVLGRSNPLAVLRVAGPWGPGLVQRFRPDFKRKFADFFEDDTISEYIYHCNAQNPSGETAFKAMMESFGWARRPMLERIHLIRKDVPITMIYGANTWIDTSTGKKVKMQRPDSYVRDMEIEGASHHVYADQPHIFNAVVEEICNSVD
Sequence of Acyl-protein thioesterase 1 (Mus musculus) (P97823 whole entry, looked up): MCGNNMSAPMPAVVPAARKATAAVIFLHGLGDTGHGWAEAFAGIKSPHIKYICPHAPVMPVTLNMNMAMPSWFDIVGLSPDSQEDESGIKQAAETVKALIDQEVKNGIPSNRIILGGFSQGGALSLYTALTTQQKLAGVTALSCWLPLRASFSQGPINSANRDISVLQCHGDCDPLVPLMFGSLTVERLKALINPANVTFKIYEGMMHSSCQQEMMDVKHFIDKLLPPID
Sequence of Monoacylglycerol lipase ABHD6 (Mus musculus) (Q8R2Y0 whole entry, looked up): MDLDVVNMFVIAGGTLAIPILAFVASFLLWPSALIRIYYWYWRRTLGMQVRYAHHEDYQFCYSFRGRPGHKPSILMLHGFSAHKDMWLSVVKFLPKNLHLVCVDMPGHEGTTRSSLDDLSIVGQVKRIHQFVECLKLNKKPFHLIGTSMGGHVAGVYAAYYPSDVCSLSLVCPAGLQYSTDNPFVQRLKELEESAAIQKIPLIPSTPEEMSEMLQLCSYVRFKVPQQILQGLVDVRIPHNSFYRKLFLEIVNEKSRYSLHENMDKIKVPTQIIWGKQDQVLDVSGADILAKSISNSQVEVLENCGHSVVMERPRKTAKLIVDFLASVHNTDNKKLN
Sequence of Prolyl endopeptidase (Mus musculus) (Q9QUR6 whole entry, looked up): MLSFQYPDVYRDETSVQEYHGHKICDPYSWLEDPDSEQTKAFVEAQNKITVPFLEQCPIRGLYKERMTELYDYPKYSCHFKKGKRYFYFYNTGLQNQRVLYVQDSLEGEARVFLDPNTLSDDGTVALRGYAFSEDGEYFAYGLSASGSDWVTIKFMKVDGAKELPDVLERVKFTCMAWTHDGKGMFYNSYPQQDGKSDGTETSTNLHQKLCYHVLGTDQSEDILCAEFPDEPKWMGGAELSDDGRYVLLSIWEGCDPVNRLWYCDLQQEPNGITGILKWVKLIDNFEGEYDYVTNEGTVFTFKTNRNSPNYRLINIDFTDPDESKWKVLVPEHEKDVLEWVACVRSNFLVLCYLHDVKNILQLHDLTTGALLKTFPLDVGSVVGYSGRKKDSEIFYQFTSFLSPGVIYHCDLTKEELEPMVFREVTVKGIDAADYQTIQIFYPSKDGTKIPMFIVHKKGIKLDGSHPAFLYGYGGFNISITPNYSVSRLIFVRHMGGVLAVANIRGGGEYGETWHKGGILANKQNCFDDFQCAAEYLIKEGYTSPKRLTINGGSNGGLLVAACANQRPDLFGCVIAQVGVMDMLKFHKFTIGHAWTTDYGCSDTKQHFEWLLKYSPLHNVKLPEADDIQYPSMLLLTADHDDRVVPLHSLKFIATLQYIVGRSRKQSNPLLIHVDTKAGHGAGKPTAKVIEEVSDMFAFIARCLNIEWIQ
Sequence of Palmitoyl-protein thioesterase ABHD10, mitochondrial (Mus musculus) (Q6PE15 whole entry, looked up): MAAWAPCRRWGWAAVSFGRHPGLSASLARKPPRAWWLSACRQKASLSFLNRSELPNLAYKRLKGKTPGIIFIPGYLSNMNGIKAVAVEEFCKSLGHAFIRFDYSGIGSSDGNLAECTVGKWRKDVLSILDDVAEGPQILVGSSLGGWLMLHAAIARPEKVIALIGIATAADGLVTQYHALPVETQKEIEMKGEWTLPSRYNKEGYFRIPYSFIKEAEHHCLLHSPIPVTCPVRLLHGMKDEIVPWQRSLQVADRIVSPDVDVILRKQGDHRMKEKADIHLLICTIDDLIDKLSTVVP

Cc1cc(N2CCN(C(=O)Oc3ccc(-c4ccccc4)cn3)CC2)c2ccccc2n1
active: Es1 0 | [5] 0.1
inactive: Rbbp9 1.3 | Bat5 0.9 | Lyplal1 1.2 | Pme1 1.3 | Dpp8 0.9 | Abhd11 1 | Nceh1 1.1 | [1] 1.5 | [2] 1.1 | Abhd4 1 | Acot7 0.7 | Fam108a 0.9 | Parl 1.1 | Prcp 1 | Acot3 0.8 | Pla2g15 0.8 | Lactb 0.7 | Pafah1b2 0.8 | Pnpla8 0.9 | Fam108c1 1 | Acot2 1.4 | Fam108b1 1.1 | Tpp2 1.2 | Ache 0.9 | [3] 1.2 | [4] 1.6 | Magl 1.3 | Prepl 1.1 | Acot6 1 | Apeh 0.9 | Lypla2 1.7 | Acot1 1 | Pnpla6 0.8 | Abhd3 1.3 | Dpp9 1.1 | Abhd12 1.1 | Faah 0.8 | Fasn 1 | Esd 1.2 | Pafah1b3 0.8 | Lipe 1.3
